Source: publication PMC11109934 (RSC Medicinal Chemistry, 2024)

How the values were obtained:
GL261-Luc cells = assay: xCELLigence real time monitoring of cell proliferation, GL261-Luc; type: cell-based, mouse; details: for reduction of cell index: 72 hours
[1] = test system: primary cultured mouse astrocytes; assay: xCELLigence real time monitoring of cell proliferation, primary mouse astrocytes; type: cell-based; details: for reduction of cell index: primary cultured mouse astrocytes, after 72 hours
BxPC3 cells = assay: xCELLigence real time monitoring of cell proliferation, BxPC3; type: cell-based, human
[2] = test system: caspase 3/7 activation in BxPC3 cells; assay: Caspase 3/7 assay, BxPC3; type: cell-based, human; details: 72 hours; for increase in caspase 3/7 activation (apoptosis): 256 μM
Summary of the method: (§1)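 BxPC3 (5 × 10^3/well) or GL261-Luc (3 × 10^3/well) cells in DMEM, 10% FBS, 1% pen-strep-glutamine. After 24 h, exposed to test compound for 72 h in medium with 0.1% DMSO final. CellEvent caspase-3/7 green reagent added for 1 h at 37 °C. Whole-well fluorescence imaged (Ex 488/Em 520). Cells then fixed (3.7% PFA), permeabilised (0.3% Triton X-100), BSA-blocked and stained with CellTag 700 (Ex 685/Em 720). Caspase signal normalised to cell number, then expressed as fold over control. At least 3 independent experiments, at least 4 replicates each.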

[3] = test system: BxPC3 human pancreatic cancer cells; assay: CyQUANT viability assay, BxPC3; type: cell-based; details: 72 hours, compared to the control
Summary of the method: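 BxPC3 cells (DMEM, 10% FBS, 1% pen-strep-glutamine; passages 10–20) were seeded at 5 × 10^3/well. After 24 h they were exposed to test compound for 72 h, with 0.1% DMSO final. Medium was removed, then CyQUANT Direct nucleic acid stain plus background suppressor in HBSS was added for 1 h at 37 °C. Whole-well fluorescence was laser-scanned (Ex 488/Em 520, 100 μm pixels) and normalised to control (100% viability). At least 3 independent experiments, at least 4 replicates each.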

[4] = test system: caspase 3/7 activation in GL261-Luc cells; assay: Caspase 3/7 assay, GL261-Luc; type: cell-based, mouse; details: 72 hours; for increase in caspase 3/7 activation (apoptosis): 256 μM
Summary of the method: as §1

[5] = BxPC3 cells, 128 μM, after 72 hours, compared to the control
[6] = 128 μM, normalised to cell number (CellTag 700)

| SMILES | increase in caspase 3/7 activation (apoptosis) [2] | reduction of viability (CyQUANT) ([3]; 256 μM) | reduction of cell index ([1]; 256 μM) | reduction of cell index (BxPC3 cells; BxPC3 cells, 256 μM, 72 hours) | increase in caspase 3/7 activation (apoptosis) [4] | reduction of cell index (GL261-Luc cells; 256 μM) | reduction of viability (CyQUANT) ([3]; 128 μM) | reduction of cell index ([1]; 128 μM) | reduction of cell index (BxPC3 cells; [5]) | reduction of cell index (GL261-Luc cells; 128 μM) | further results |
| --- | --- | --- | --- | --- | --- | --- | --- | --- | --- | --- | --- |
| Oc1cccc2ccccc12 [1-naphthol, 1-Naphthol] | – | – | – | – | – | – | – | – | – | – | time until cytotoxicity began (GL261-Luc cells; 128 μM): 28 h |
| Oc1ccc2ccccc2c1 [2-naphthol] | – | – | – | – | – | – | – | – | – | – | time until cell index declined ([1]; primary cultured astrocytes, 128 μM): ≤ 4 h; activity in real-time xCELLigence experiments (BxPC3 cells; 16 μM): notable activity; time until cell index declined (BxPC3 cells; BxPC3 cells, 128 μM): 8 h; ED50 (cell index) (BxPC3 cells; BxPC3 cells, 72-hour exposure time, xCELLigence): 21 µM; fold greater cytotoxicity than 1-naphthol (BxPC3 cells; BxPC3 cells, real time xCELLigence monitoring): 4 fold |
| C[C@H](N)C(=O)OCc1ccccc1 [L-alanine benzyl ester] | no significant increase | no significant effect | 11–17% | no significant effect | no significant increase | no significant effect | – | – | – | – | – |
| CC(C)OC(=O)[C@H](C)N [L-alanine isopropyl ester] | no significant increase | no significant effect | 11–17% | no significant effect | no significant increase | no significant effect | – | – | – | – | – |
| Oc1ccccc1 [phenol] | – | – | – | – | – | – | no significant effect | 11–17% | no significant effect | no significant effect | – |
| OCc1ccccc1O [salicyl alcohol] | – | – | – | – | – | – | no significant effect | 11–17% | no significant effect | no significant effect | increase in caspase 3/7 activation [2, 6]: no effect; increase in caspase 3/7 activation [4, 6]: no effect |
